Experimental findings from PubChem BioAssay AID449754 (Broad Institute, 2010) are described below.

Records with an inconclusive call do not appear. Calls of active or inactive are those of the source.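 Rule for the calls: active = compounds whose fitted caspase activation AC50 is no more than tenfold above the top tested dose; inconclusive = flat fit with 30 to 70% activity, or a failed fit; inactive = the rest.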

Broadly, the AC50 is the midpoint of the concentration-response curve, whichever way the signal moves.

This test has as its system MEF Bax/Bak KO A1-BIM, caspase-Glo luminescence, 3 h. Nature of the test: caspase activation in Bax/Bak-deficient MEFs, dose response, counter-screen for A1 inhibitor project, cell-based, Bax-Bak knockout MEF, A1-2A-BIM, luminescence (AID 449754).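 Note: counterscreen where caspase activation signals off-target toxicity not A1 inhibition.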 The essentials: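 Material: Bax/Bak-knockout mouse embryonic fibroblasts expressing A1-2A-BIM | Quantity: 2500 cells per well, seeded one day before compound | Buffer or medium: RPMI-1640, 10% FBS | Incubation: 3 h compound at 37 °C, 1 h detection at RT | Signal: CaspaseGlo luminescence, reagent diluted 1:1 in 50 mM HEPES | Evaluation: Caspase activity from luminescent signal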
On the technique in general: The purpose of a counterscreen is to sort out artefacts and off-target activity.
For `C=C1/C=C(\C)[C@](C)(O)C[C@H](O)CC(=O)[C@H](O)[C@@H](O)[C@H](C)C[C@H](C)OC(=O)/C(C)=C/CC/C=C/[C@@H]2O[C@H]2C[C@H](C)C1`, the AC50 is > 35 µM (inactive).

Turning to `Cc1ccc2c(c1)C(=O)C(=O)N2Cc1ccc(Br)cc1`, the AC50 is > 35 µM (inactive).

In the case of `COc1ccc(C2Nc3ccc4ccccc4c3-c3c2c(=O)oc2ccccc32)cc1` (configuration not stated), the AC50 was 18.7 µM.

As for `COc1ccc(OC[C@@H](O)CNC(=O)c2cccc3c2C(=O)c2ccc(-c4ccc(F)cc4OCc4ccccc4)cc2S3(=O)=O)cc1`, the AC50 was > 35 µM (inactive).

Take `O=C(Nc1ccc2oc(-c3ccccc3F)nc2c1)c1ccccc1F`: the AC50 is > 35 µM (inactive).

For `CC(=O)Nc1sc(N/N=C\c2cccc(Cl)c2)nc1-c1cccs1`, the AC50 was > 35 µM (inactive).

With `COc1cc(-c2cc(-c3ccccc3)nc(SCC(=O)Nc3nccs3)c2C#N)cc(OC)c1OC`, the AC50 was > 35 µM (inactive).

Consider `O=C(Nc1ccc(O)c2c(=O)cc(-c3cccc(Cl)c3)oc12)c1cccc(Cl)c1`, for which the AC50 was > 35 µM (inactive).

Take `O=C(CN(c1ccc(Br)cc1)S(=O)(=O)c1ccc(Cl)c([N+](=O)[O-])c1)NCCc1ccccc1`: the AC50 is > 35 µM (inactive).

Consider `C#CC(=O)N(c1cc(OC)ccc1OC)C(C(=O)NC1CCCC1)c1cccs1` (configuration not stated), for which the AC50 is > 35 µM (inactive).

Turning to `O=C(Nc1ccc(-c2nc3cc(NC(=O)c4cccs4)ccc3o2)cc1)c1cccs1`, the AC50 is > 35 µM (inactive).

For the molecule `COc1cc(NC(=O)c2ccccc2)c(OC)cc1NC(=O)Cc1ccc(Br)cc1`, the AC50 was > 35 µM (inactive).

With `CCOc1cc(C(=O)CSc2nnc(CNc3ccc(Cl)cc3)o2)ccc1NC(=O)CC`, the AC50 is 17.6 µM.

Regarding `O=C1/C(=C\c2c(NCCOCCO)nc3ccccn3c2=O)SC(=S)N1Cc1ccco1`, the AC50 is > 35 µM (inactive).

As to `CCCc1ccc(OCc2ccc(C(=O)N/N=C/c3cccc([N+](=O)[O-])c3)o2)c(OC)c1`, the AC50 was 26.3 µM.

As to `Cc1ccc(-c2nc(NC(=O)c3nn(C)cc3[N+](=O)[O-])sc2C)cc1C`, the AC50 was 16.2 µM.

On to `O=C(Nc1ccc(Cl)cc1Cl)c1cccc(N2C(=O)C=CC2=O)c1`, for which the AC50 is > 35 µM (inactive).

In the case of `Cc1ccc(NC(=O)CSc2nc3nc(C)c(Br)cc3[nH]2)cc1F`, the AC50 is > 35 µM (inactive).

Consider `COc1cc(NC(=O)c2cccc(C)c2)ccc1NC(=O)c1cc2ccccc2o1`, for which the AC50 is > 35 µM (inactive).

Regarding `Cc1ccc(NC(=O)c2ccc(N/N=C/c3cccc(O)c3)c([N+](=O)[O-])c2)cc1`, the AC50 was 27.3 µM.

On to `COc1cc(CN2CCN(c3cc(C)ccc3C)CC2)ccc1O`, for which the AC50 was > 35 µM (inactive).

In the case of `COC(=O)[C@@]1(C)CC[C@]2(C)CC[C@@]3(C)C(=CC(=O)C4[C@@]5(C)CC[C@H](O)C(C)(C)[C@@H]5CC[C@]43C)[C@H]2C1` (some centres not stated), the AC50 is > 35 µM (inactive).

Take `Cc1ccc(Sc2c([N+](=O)[O-])c(=O)n(C)c3ccccc23)cc1`: the AC50 is > 35 µM (inactive).

Turning to `Cc1ccc(NC(=O)c2cc(N3C(=O)C=CC3=O)ccc2N2CCOCC2)cc1Cl`, the AC50 was > 35 µM (inactive).

With `N#Cc1cccnc1N1CCN(C(=O)c2cccc3c2C(=O)c2ccc(-c4ccc(Cl)c(C(F)(F)F)c4)cc2S3(=O)=O)CC1`, the AC50 is > 35 µM (inactive).

Regarding `COc1ccc(NC(=O)c2cccc3c2C(=O)c2ccc(-c4ccc(F)cc4OCc4ccccc4)cc2S3(=O)=O)cc1`, the AC50 was > 35 µM (inactive).

With `O=S1(=O)CCOC[C@H](CC2CCCCC2)N1Cc1cccc(Cl)c1`, the AC50 was > 35 µM (inactive).

Regarding `Clc1ccccc1CN(Cc1ccccc1)c1ncnc2nc[nH]c12`, the AC50 is > 35 µM (inactive).

For `CC1(C)C[C@H](O)[C@]2(CO)[C@H](O)C[C@]3(C)C(=CCC4[C@@]5(C)CC[C@H](O)C(C)(C)C5CC[C@]43C)[C@@H]2C1` (some centres not stated), the AC50 is > 35 µM (inactive).

On to `Cc1c(C=O)c(C=O)c(C)n1Cc1ccccc1`, for which the AC50 was > 35 µM (inactive).

For `C=C1CCc2c([nH]c3ccc(OCC(C)C)cc23)C1=O`, the AC50 was 16.6 µM.

Take `CC(C)N=c1scc(-c2ccco2)n1/N=C/c1ccc(O)c(O)c1`: the AC50 is > 35 µM (inactive).

In the case of `O=C(c1ccc(COc2ccc3ccccc3c2)o1)N1N=C(C(F)F)CC1(O)C(F)F` (configuration not stated), the AC50 is > 35 µM (inactive).

For `CC(C)(C)[C@H](N)C(=O)N[C@H]1CCC2C3CC=C4C[C@@H](O)CC[C@]4(C)C3CC[C@@]21C` (some centres not stated), the AC50 is > 35 µM (inactive).

Regarding `C=CC(=O)Nc1ccc(CN2C(=O)N(c3c(Cl)c(OC)cc(OC)c3Cl)Cc3cnc(NCCCCN(CC)CC)nc32)cc1`, the AC50 was > 35 µM (inactive).

With `Cc1ccc2nc(N(CCCN(C)C)C(=O)c3ccc(S(=O)(=O)N4CCc5ccccc5C4)cc3)sc2c1`, the AC50 is > 35 µM (inactive).

Consider `CCn1c(Cl)c(C=O)s/c1=N\S(=O)(=O)c1ccccc1`, for which the AC50 is > 35 µM (inactive).

Regarding `COc1ccc2c(c1)CCc1c(C(=O)Nc3cc(C)n(Cc4ccc(Cl)cc4)n3)noc1-2`, the AC50 is 7.59 µM.

Consider `COc1ccc(-c2ccc3c(c2)S(=O)(=O)c2cccc(C(=O)NC[C@@H]4CCCO4)c2C3=O)cc1OC`, for which the AC50 is > 35 µM (inactive).

For `CC1=NNC(=O)/C1=C\c1cn(-c2ccccc2)nc1-c1cccs1`, the AC50 is 7.61 µM.

Take `CCCCNC(=S)N/N=C/c1ccc(OCC(=O)Nc2c(C)cc(C)cc2C)c(OC)c1`: the AC50 was > 35 µM (inactive).

Take `CN(C)C/C=C(\c1ccc(Br)cc1)c1cccnc1`: the AC50 is > 35 µM (inactive).

Turning to `COc1ccccc1C(=O)Nc1ccnn1C1CCN(Cc2cn(C)c3ccccc23)CC1`, the AC50 was > 35 µM (inactive).

`Cc1ccc(N(Cc2cc(=O)[nH]c3ccccc23)C(=O)CCl)cc1`: the AC50 is > 35 µM (inactive).

Regarding `O=C(NCc1ccccc1Cl)c1cccc2c1C(=O)c1ccc(-c3ccc(OC(F)(F)F)cc3)cc1S2(=O)=O`, the AC50 is > 35 µM (inactive).

In the case of `CN1C2CCC1/C(=C/c1ccccn1)C(=O)/C2=C\c1ccccn1`, the AC50 is > 35 µM (inactive).

`COc1ccc(-c2ccc3c(c2)S(=O)(=O)c2cccc(C(=O)NCCOc4ccccc4)c2C3=O)cc1OC`: the AC50 is > 35 µM (inactive).

`Cc1cc(C)cc(NC(=O)/C(C#N)=C/c2cn(CC(=O)NCc3ccco3)c3ccccc23)c1`: the AC50 was 6.71 µM.

On to `Cc1ccc(NC(=S)NC(NC(=O)Cc2cccc3ccccc23)C(Cl)(Cl)Cl)cc1` (configuration not stated), for which the AC50 is 22.9 µM.

Turning to `CN(C)CCCN(C(=O)c1cc2cc([N+](=O)[O-])ccc2s1)c1nc2cc3c(cc2s1)OCCO3`, the AC50 is > 35 µM (inactive).

In the case of `CC1=NNC(=O)/C1=C\c1cn(-c2ccccc2)nc1-c1ccccc1`, the AC50 was 11 µM.

For `CC1=CC(=O)C(C(C)C)=C/C1=N/OS(=O)(=O)c1ccccc1`, the AC50 was 7.41 µM.

`Cc1cc(=O)[nH]c(SCC(=O)Nc2ccc(Br)cc2)c1C#N`: the AC50 was > 35 µM (inactive).

In the case of `COc1ccc(-c2c(C#N)c(N)nc(Sc3ccc(Cl)cc3)c2C#N)cc1`, the AC50 is > 35 µM (inactive).

Regarding `COc1ccc(C[C@H]2NC[C@H](O)[C@H]2OC(C)=O)cc1`, the AC50 was > 35 µM (inactive).

Turning to `COc1cccc(C(=O)C(C#N)=C(SC)SC)c1`, the AC50 is > 35 µM (inactive).

For the molecule `CCn1c(SCC(=O)c2ccccc2)nnc1-c1cc2cc(Br)ccc2o1`, the AC50 is > 35 µM (inactive).

On to `O=C(Nc1ccc2oc(-c3cccc(F)c3)nc2c1)c1ccccc1F`, for which the AC50 was > 35 µM (inactive).

Take `Oc1[nH]c2ccc(Br)cc2c1N=NC(=S)Nc1ccc(F)cc1`: the AC50 is > 35 µM (inactive).

`COc1cc2ncnc(NCc3ccc(F)cc3)c2cc1OC`: the AC50 was > 35 µM (inactive).

As to `CC(C)CC(NC(=O)c1ccc(Cl)cc1)C(=O)OCC(=O)c1ccc2c(c1)NC(=O)CO2` (configuration not stated), the AC50 is 6.3 µM.

As for `CC(C)(C)c1ccc(C(=O)Nc2ccc(O)c3c(=O)cc(-c4cccc(Cl)c4)oc23)cc1`, the AC50 is > 35 µM (inactive).

Turning to `COc1ccc2c(-c3cc4ccc(OCc5ccc(F)cc5)cc4oc3=O)cc(=O)oc2c1`, the AC50 was 36.6 µM.

For `CCOC(=O)C1=C(c2ccccc2)O/C(=C(/C#N)C(F)(F)F)S1`, the AC50 is > 35 µM (inactive).

Take `CC(=O)Nc1ccc(NC(=O)C(=O)NCC(c2ccco2)N2CCc3ccccc32)cc1` (configuration not stated): the AC50 is 35.8 µM.

Consider `Cc1cccc(NC(=O)/C(C#N)=C/c2cn(CC(=O)NCc3ccco3)c3ccccc23)c1`, for which the AC50 is > 35 µM (inactive).

For `O=C(/C=C/c1ccc(F)cc1)NC(=S)Nc1ccccc1C(=O)NC1CCCCC1`, the AC50 is > 35 µM (inactive).

Turning to `COc1cc(/C=C(/C#N)c2nc3ccccc3[nH]2)ccc1OCC(=O)Nc1ccccc1C`, the AC50 is 7.39 µM.

Take `O=C(Oc1cccc(/C=N/Nc2nc(Nc3ccccc3)nc(N3CCOCC3)n2)c1)c1ccco1`: the AC50 is > 35 µM (inactive).

For `CC(=O)Nc1ncnc2c1c(-c1ccc(Cl)cc1)nn2C(C)(C)C`, the AC50 is > 35 µM (inactive).

On to `CC(=O)[C@]1(O)Cc2c(O)c3c(c(O)c2[C@@H](O[C@H]2C[C@H](N)[C@H](O)[C@H](C)O2)C1)C(=O)c1ccccc1C3=O`, for which the AC50 was > 35 µM (inactive).

Consider `O=C1C2C3C=CC(CO)(O3)C2C(=O)N1c1ccc(-c2ccccc2)cc1` (configuration not stated), for which the AC50 is > 35 µM (inactive).

`CC(C)(C)C1CCc2onc(C(=O)Nc3cccc(O)c3)c2C1` (configuration not stated): the AC50 was > 35 µM (inactive).

Turning to `CCc1ccc(NC(=O)c2nc(S(=O)(=O)Cc3ccccc3)ncc2Cl)cc1`, the AC50 is > 35 µM (inactive).

On to `CCS(=O)(=O)c1ncc(Cl)c(C(=O)Nc2ccccc2OC)n1`, for which the AC50 was > 35 µM (inactive).

For `CCS(=O)(=O)c1ncc(Cl)c(C(=O)Nc2ccc(S(=O)(=O)N3CCC(C)CC3)cc2)n1`, the AC50 was > 35 µM (inactive).

Consider `O=C(COc1ccc(/C=N/NC(=O)c2cc3ccccc3o2)cc1Cl)Nc1ccccc1`, for which the AC50 was 9.03 µM.
